Experimental data collected from several papers.
Each line is one published result; the experiments were not run side by side.
Organism: Plasmodium falciparum
Observed: parasite growth

O=C1c2[nH]cc3c2C(=NCC3)c2c(-c3ccc(O)cc3)c[nH]c21
IC50 (SYBR Green; W2; blood stage): 4540 nM

Cc1cc(Nc2ccc(S(F)(F)(F)(F)F)cc2)n2nc(C(C)(F)F)nc2n1
EC50 (3D7; blood stage): 8.4 nM

O=C(/C=C/c1cn(Cc2cn(-c3ccnc4cc(Cl)ccc34)nn2)c2ccccc12)c1cccc([N+](=O)[O-])c1
inhibition (SYBR Green; 3D7; 5 µM, blood stage): 4.82%

COC(CNC1=CC2=NCCc3c[nH]c(c32)C1=O)c1c[nH]c2ccccc12 (centres unmarked)
IC50 (SYBR Green; W2; blood stage): 1120 nM

COCC(=O)N1CCC[C@H](C(=O)NCc2nc(-c3ccc(C)cc3)cs2)C1
EC50 (SYBR Green; DD2; 72 h, blood stage): 15 nM

COC1=CC2=[N+](C)CCc3c[nH]c(c32)C1=O
IC50 (SYBR Green; W2; blood stage): 1520 nM

COc1ccccc1C(=O)/C=C/c1cn(Cc2cn(-c3ccnc4cc(Cl)ccc34)nn2)c2ccccc12
IC50 (SYBR Green; drug-resistant strain, blood stage): 3500 nM

NC1=CC2=NCCc3c[nH]c(c32)C1=O
IC50 (SYBR Green; W2; blood stage): 294 nM

CCOC(=O)C1=C(C)NC2=C(C(=O)CC(c3ccc(Cl)c(OC)c3)C2)C1c1ccccc1Cl (centres unmarked)
EC50 (SYBR Green; 3D7; blood stage): ~20 nM

COCC(=O)N1CCC[C@H](C(=O)NCc2nc(-c3ccc(OC)cc3)cs2)C1
EC50 (SYBR Green; DD2; 72 h, blood stage): 20 nM

O=C(/C=C/c1cn(Cc2cn(-c3ccnc4cc(Cl)ccc34)nn2)c2ccccc12)c1ccccc1Br
inhibition (SYBR Green; 3D7; 10 µM, blood stage): 47.4%

O=C1C(NCCc2c[nH]c3ccccc23)=CC2=NCCc3c[nH]c1c32
IC50 (SYBR Green; DD2; blood stage): 598 nM

COCC(=O)N1CCC[C@H](C(=O)NCc2nc(-c3cccnc3)cs2)C1
EC50 (SYBR Green; DD2; 72 h, blood stage): 92 nM

Cn1cc2c3c1C(=O)C(NCCc1ccc(O)cc1)=CC3=NCC2
IC50 (SYBR Green; W2; blood stage): 5010 nM

O=C(/C=C/c1cn(Cc2cn(-c3ccnc4cc(Cl)ccc34)nn2)c2ccccc12)c1ccc(Br)cc1
inhibition (SYBR Green; 3D7; 10 µM, blood stage): 37.4%

CCOCC(=O)N1CCC[C@H](C(=O)NCc2nc(-c3ccc(C#N)cc3)cs2)C1
EC50 (SYBR Green; DD2; 72 h, blood stage): 5.8 nM

O=C(/C=C/c1cn(Cc2cn(-c3ccnc4cc(Cl)ccc34)nn2)c2ccccc12)c1ccccc1[N+](=O)[O-]
inhibition (SYBR Green; 3D7; 10 µM, blood stage): 26.1%

COCC(=O)N1CCC[C@@H](C(=O)NCc2nc(-c3ccccc3)cs2)C1
EC50 (SYBR Green; DD2; 72 h, blood stage): 7000 nM

CCN(CC)CCCC(C)Nc1ccnc2cc(Cl)ccc12 (centres unmarked)
IC50 (SYBR Green; 3D7; 96 h, blood stage): 4.8 nM

O=C(/C=C/c1cn(Cc2cn(-c3ccnc4cc(Cl)ccc34)nn2)c2ccccc12)c1ccccc1
inhibition (SYBR Green; 3D7; 5 µM, blood stage): -3.08%
